The record followed here is ChEMBL document CHEMBL1275565, “Minimal effects of ritonavir and efavirenz on the pharmacokinetics of raltegravir” (Antimicrob Agents Chemother, 2008).

What all share (assay type): ADME, organism-based
The nature of data set [1]: AUC (0 to infinity) in HIV-negative human at 400 mg, po administered as single dose. The settings on record: plasma. The arrangement: dose 400 mg, time infinity, route oral. Put shortly: (§1)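 Period 1 of two crossover studies in healthy male volunteers: single 400 mg oral raltegravir alone. Plasma sampled 0–72 h postdose and assayed by validated reverse-phase HPLC-MS/MS (LLOQ 2 ng/ml, linear to 1,000 ng/ml), converted to nM (MW 444.4). Cmax by inspection; C12h from the nominal 12 h sample; AUC0–∞ by linear/log trapezoidal plus extrapolation from the last concentration/β.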

The nature of data set [2]: Trough plasma concentration at 12 hrs in HIV-negative human at 400 mg, po administered as single dose. The following applies: read-out: Cmin. Put shortly:
as §1

Data set [3] in a line: Primary phase half life in HIV-negative human at 400 mg, po administered as single dose. The following applies: in vivo, read-out: alphat1/2 (converted). Put shortly: (§2)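 Healthy male volunteers; plasma raltegravir measured by validated reverse-phase HPLC-MS/MS (LLOQ 2 ng/ml, linear 2 to 1,000 ng/ml) and converted to nM. Each subject's profile was fit to a biexponential model (weighting 1/(predicted concentration)², Gauss-Newton minimization), with α-phase onset set by inspection. Phase t1/2 = ln(2)/α or β. Median differences were estimated by Hodges-Lehman with 90% CI.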

The nature of data set [4]: Cmax in HIV-negative human at 400 mg, po administered as single dose. The settings on record: in vivo. The arrangement: dose 400 mg, route oral. The procedure, abridged: as §1
Data set [5] is described as follows: Terminal half life in HIV-negative human at 400 mg, po administered as single dose followed by 4 days wash out period followed by efavirenz dosing at 600 mg, po bid for 14 days coadministered with compound at 400 mg, po on day 12. The following applies: in vivo, in the assay text read “po qd for 14 days” for “po bid for 14 days”, read-out: beta t1/2 (converted). Put shortly: as §2

Data set [6] in a line: Cmax in HIV-negative human at 400 mg, po administered as single dose followed by 4 days wash out period followed by efavirenz dosing at 600 mg, po bid for 14 days coadministered with compound at 400 mg, po on day 12. The arrangement: dose 400 mg, route oral. The following applies: in vivo, in the assay text read “po qd for 14 days” for “po bid for 14 days”. The procedure, abridged:
(§3)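 Efavirenz 600 mg orally once daily at bedtime for 14 days, with a single 400 mg oral raltegravir (double-blind vs placebo) alongside on day 12. Healthy males, all doses taken fasted. Plasma sampled at 0–72 h postdose as in the ritonavir study, but at 36 h instead of 32 h, and quantified by HPLC-MS/MS. Cmax by inspection; C12h at nominal 12 h; AUC0–∞ by linear/log trapezoidal plus extrapolation.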

Data set [7] is described as follows: Primary phase half life in HIV-negative human at 400 mg, po administered as single dose followed by 4 days wash out period followed by ritonavir dosing at 100 mg, po bid for 16 days coadministered with compound at 400 mg, po on day 14. The settings on record: in vivo, read-out: alphat1/2 (converted). Put shortly: as §2
Data set [8] can be described thus: Trough plasma concentration at 12 hrs in HIV-negative human at 400 mg, po administered as single dose followed by 4 days wash out period followed by ritonavir dosing at 100 mg, po bid […] coadministered with compound at 400 mg, po on day 14. The settings on record: read-out: Cmin. Put shortly: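 In healthy young males, ritonavir 100 mg twice daily for 14 days, with a single 400 mg oral raltegravir (double-blind vs placebo) given with the morning dose on day 14. All doses followed a moderate-fat meal. Cmax and Tmax by inspection at nominal times; C12h from the 12 h sample; AUC0–∞ by trapezoidal sum plus extrapolation.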

Data set [9] is described as follows: Tmax in HIV-negative human at 400 mg, po administered as single dose followed by 4 days wash out period followed by […] coadministered with compound at 400 mg, po on day 14. The following applies: in vivo.
Data set [10] is described as follows: Trough plasma concentration at 12 hrs in HIV-negative human at 400 mg, po administered as single dose followed by 4 days wash out period followed by efavirenz dosing at 600 mg, po bid for 14 days coadministered with compound at 400 mg, po on day 12. The settings on record: in the assay text read “po qd for 14 days” for “po bid for 14 days”, read-out: Cmin. The procedure, abridged:
as §3

Data set [11] is described as follows: AUC (0 to infinity) in HIV-negative human at 400 mg, po administered as single dose followed by 4 days wash out period followed by efavirenz dosing at 600 mg, po bid for 14 days coadministered with compound at 400 mg, po on day 12. The arrangement: dose 400 mg, route oral, time infinity. The following applies: plasma, in the assay text read “po qd for 14 days” for “po bid for 14 days”. Put shortly: as §3

Data set [12] is described as follows: Terminal half life in HIV-negative human at 400 mg, po administered as single dose. The following applies: in vivo, read-out: beta t1/2 (converted). The procedure, abridged:
as §2

Data set [13] in a line: Cmax in HIV-negative human at 400 mg, po administered as single dose followed by 4 days wash out period followed by […] coadministered with compound at 400 mg, po on day 14. The following applies: in vivo. The arrangement: dose 400 mg, route oral.
A short description of data set [14]: Terminal half life in HIV-negative human at 400 mg, po administered as single dose followed by 4 days wash out period followed by ritonavir dosing at 100 mg, po bid for 16 days coadministered with compound at 400 mg, po on day 14. The settings on record: in vivo, read-out: beta t1/2 (converted). Put shortly: as §2
Data set [15] in a line: AUC (0 to infinity) in HIV-negative human at 400 mg, po administered as single dose followed by 4 days wash out period followed by […] coadministered with compound at 400 mg, po on day 14. The settings on record: plasma. The arrangement: dose 400 mg, time infinity, route oral.
Data set [16] can be described thus: Primary phase half life in HIV-negative human at 400 mg, po administered as single dose followed by 4 days wash out period followed by efavirenz dosing at 600 mg, po bid for 14 days coadministered with compound at 400 mg, po on day 12. The settings on record: in vivo, in the assay text read “po qd for 14 days” for “po bid for 14 days”, read-out: alphat1/2 (converted). Put shortly: as §2

As for `Cc1nnc(C(=O)NC(C)(C)c2nc(C(=O)NCc3ccc(F)cc3)c(O)c(=O)n2C)o1` [RALTEGRAVIR], the area under the curve AUC(0-inf) was found to be 22.9 µM·h in data set [1], 18.1 µM·h in [11] and 19.3 µM·h in [15]. Further, the concentration at 12 h in [2] is 0.0771 µM; in data set [8], 0.0765 µM; in [10] it was 0.0625 µM. Further, the half-life in data set [3] is 0.98 h; in data set [5], 9.1 h; in data set [7] it was 0.97 h; in [12], 10.8 h; in [14] it was 10 h; in data set [16], 0.95 h. Besides, the Cmax worked out at 9.57 µM in [4], 6.45 µM in data set [6] and 7.23 µM in [13]. The time to peak (Tmax) in [9] worked out at 2 h.
